Experimental data taken from ChEMBL document CHEMBL5634162, “Cyclohexylalanine-Containing α-Helical Amphipathic Peptide Targets Cardiolipin, Rescuing Mitochondrial Dysfunction in Kidney Injury” (J Med Chem, 2024).
Active and inactive are the calls of the source. The calls are words filed in the database; no cut-off is given here. Where a SMILES comes first, the peptide text is derived from it. Bridges are numbered along the chain shown (N, C = ends). Roman numbers before positions name the chains, in order. [ ]: non-standard residue; d: D form. The star is where a group is joined. 5TAMRA = CN(C)c1ccc2c(c1)Oc1cc(N(C)C)ccc1C21OC(=O)c2cc(C(=O)*)ccc21; Cha = N[C@@H](CC1CCCCC1)C(=O)O

What was measured:
Mus musculus [1] = experiment: Protection against […] C57BL/6 mouse model assessed as reduction in tubular damage at 1 mg/kg, ip administered thrice a week prior to induction of bilateral ischemia-reperfusion injury measured after 6 days by IHC analysis; assay type: functional, organism-based; conditions: time 6.0 day
Mus musculus [2] = experiment: Protection against […] C57BL/6 mouse model assessed as reduction in cast formation at 1 mg/kg, ip administered thrice a week prior to induction of bilateral ischemia-reperfusion injury measured after 6 days by IHC analysis; assay type: functional, organism-based; conditions: time 6.0 day
Mus musculus [3] = experiment: Protection against colistin-induced nephrotoxicity in C57BL/6 mouse model assessed as reduction in P-21 level at 1 mg/kg, ip administered once every other day measured after 7 days by IHC analysis; assay type: functional, organism-based; conditions: time 7.0 day
Outline: (§1)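 Male C57BL/6 mice, 7 weeks: colistin 20 mg/kg sc daily for 7 days, peptide 1 mg/kg ip once every other day, n = 5 per group. Day-7 kidney sections, citrate antigen retrieval, immunohistochemistry with HRP polymer secondary and hematoxylin counterstain; PAS and Masson's trichrome for damage.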

Epithelial cell [4] = experiment: Reversal of H2O2-induced p21 mRNA level in human tubular epithelial cells at 10 to 100 nM by qPCR analysis; assay type: functional, cell-based; conditions: dose 10-100 nM
Mus musculus [5] = experiment: Protection against […] C57BL/6 mouse model assessed as decrease in NGAL level at 1 mg/kg, ip administered thrice a week prior to induction of bilateral ischemia-reperfusion injury measured after 6 days by Western blot analysis; assay type: functional, organism-based; conditions: time 6.0 day
Mus musculus [6] = experiment: Protection against […] C57BL/6 mouse model assessed as decrease in cyt C level at 1 mg/kg, ip administered thrice a week prior to induction of bilateral ischemia-reperfusion injury measured after 6 days by IHC analysis; assay type: functional, organism-based; conditions: time 6.0 day
Epithelial cell [7] = experiment: Inhibition of H2O2-induced intracellular ROS level in human tubular epithelial cells at 20 to 60 nM pretreated for 3 hrs followed by H2O2 addition measured after 30 mins by H2DCFDA staining based analysis; assay type: functional; conditions: dose 20-60 nM
Outline: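 hTECs seeded, 24 h later given peptide 3 h, then H2O2 1 mM for 30 min; H2DCFDA 25 μM for 30 min, washed, read in HBSS on plate reader at 37 °C (Ex/Em 485/535 nm).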

[8] = Drug localization in lysosomes of human HeLa cells at 100 nM incubated for 3 hrs by NAO probe based analysis; assay type: ADME, subcellular, Lysosome; conditions: 0.1 µM
Outline: (§2)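 HeLa cells given TAMRA-labelled peptide 100 nM for 3 h and cardiolipin stained with NAO (100 nM, 1 h), with or without 20 μM CCCP for 30 min; LysoTracker 50 nM. Confocal images, Pearson r from five independent images (63×) per condition.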

Mus musculus [9] = experiment: Protection against colistin-induced nephrotoxicity in C57BL/6 mouse model assessed as appearance of compact cristae in mitochondria of kidney at 1 mg/kg, ip administered once every other day measured after 7 days by TEM analysis; assay type: functional, organism-based; conditions: time 7.0 day
Outline: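 Male C57BL/6 mice, 7 weeks, given colistin 20 mg/kg sc daily for 7 days with peptide 1 mg/kg ip once every other day, n = 5 per group; kidney mitochondria examined by TEM.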

Mitochondria = experiment: Inhibition of CCCP -induced mitochondrial ROS generation in human HeLa cells incubated for 190 mins followed by CCCP addition measured after 90 mins by MitoSOX probe based analysis; assay type: functional; conditions: dose 5-20 nM
Outline: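 HeLa cells seeded, stained 24 h later with MitoSOX 5 μM for 10 min, washed, HBSS, read on plate reader at 37 °C (Ex/Em 510/580 nm).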

Epithelial cell [10] = experiment: Reversal of H2O2-induced mitochondrial dysfunction in human tubular epithelial cells assessed as increase in OCR level measured for 40 to 60 mins by Seahorse assay; assay type: functional, cell-based; conditions: dose 10-50 nM, time 40-60 min
Outline: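 hTECs were exposed to H2O2 with peptide at 10 or 50 nM (n = 6 per group), then run on a Seahorse XFe96. OCR was read after sequential 2 μM oligomycin, 1 μM FCCP, and 0.5 μM rotenone/antimycin A. ECAR was read after 10 mM glucose, 1 μM oligomycin and 50 mM 2-DG. Glycolytic proton efflux rate was taken as glycoATP production rate.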

Epithelial cell [11] = experiment: Induction of antimycin A-reduced ATP production in human tubular epithelial cells at 10 to 20 nM incubated for 3 hrs followed by antimycin A addition by fluorescene based analysis; assay type: functional; conditions: dose 10-20 nM
Mus musculus [12] = experiment: Protection against colistin-induced nephrotoxicity in C57BL/6 mouse model assessed as reduction in blood BUN level at 1 mg/kg, ip administered once every other day measured upto 7 days; assay type: functional, organism-based; conditions: time <= 7.0 day
Outline: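 Male C57BL/6 mice, 7 weeks: colistin 20 mg/kg sc daily for 7 days, peptide 1 mg/kg ip every other day, n = 5 per group. BUN by autoanalyzer and creatinine by modified Jaffe reaction after 7 days; mean ± SEM.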

[13] = Drug localization in lysosomes of human HeLa cells expressing endosome markers at 100 nM incubated for 3 hrs by LysoTracker probe based analysis; assay type: ADME, subcellular, Lysosome; conditions: 0.1 µM
Outline: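 HeLa cells expressing early-endosome GFP marker (16 h) given TAMRA-labelled peptide 100 nM for 3 h plus LysoTracker 50 nM; confocal imaging with Pearson correlation.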

[14] = Drug localization in lysosomes of human HeLa cells at 100 nM incubated for 3 hrs in presence of CCCP by NAO probe based analysis; assay type: ADME, subcellular, Lysosome; conditions: 0.1 µM; outline: as §2
Epithelial cell [15] = experiment: Induction of H2O2-reduced ATP production in human tubular epithelial cells at 10 to 20 nM incubated for 3 hrs followed by H2O2 measured after 1 hr by fluorescene based analysis; assay type: functional; conditions: dose 10-20 nM, time 4.0 hrs
Mus musculus [16] = experiment: Protection against colistin-induced nephrotoxicity in C57BL/6 mouse model assessed as reduction in tubular casts at 1 mg/kg, ip administered once every other day measured after 7 days by […] analysis; assay type: functional, organism-based; conditions: time 7.0 day
Outline: (§3)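 Seven-week-old male C57BL/6 mice got colistin 20 mg/kg SC daily for 7 days plus peptide 1 mg/kg intraperitoneally every other day; groups of n = 5 (control, colistin, colistin + peptide). Kidneys were taken at day 7. Cytochrome C was detected by immunohistochemistry (citrate antigen retrieval, HRP-polymer detection, hematoxylin counterstain). Sections were also stained with PAS and Masson's trichrome to score histologic damage and fibrosis.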

Mus musculus [17] = experiment: Protection against colistin-induced nephrotoxicity in C57BL/6 mouse model assessed as reduction in 8-OHdG level at 1 mg/kg, ip administered once every other day measured after 7 days by IHC analysis; assay type: functional, organism-based; conditions: time 7.0 day; outline: as §1
Mus musculus [18] = experiment: Protection against colistin-induced nephrotoxicity in C57BL/6 mouse model assessed as reduction in cyt C level at 1 mg/kg, ip administered once every other day measured after 7 days by IHC analysis; assay type: functional, organism-based; conditions: time 7.0 day; outline: as §3
Epithelial cell [19] = experiment: Reversal of H2O2-induced IL-1beta mRNA level in human tubular epithelial cells at 10 to 100 nM by qPCR analysis; assay type: functional, cell-based; conditions: dose 10-100 nM
Mus musculus [20] = experiment: Protection against colistin-induced nephrotoxicity in C57BL/6 mouse model assessed as reduction in acute tubular necrosis at 1 mg/kg, ip administered once every other day measured after 7 days by […] analysis; assay type: functional, organism-based; conditions: time 7.0 day; outline: as §1
Mus musculus [21] = experiment: Protection against colistin-induced nephrotoxicity in C57BL/6 mouse model assessed as increase in SOD-1 level at 1 mg/kg, ip administered once every other day measured after 7 days by IHC analysis; assay type: functional, organism-based; conditions: time 7.0 day; outline: as §1

Compound: CC(=O)N[C@@H](CC1CCCCC1)C(=O)N[C@H]1CSSC[C@@H](C(=O)N[C@@H](CCCNC(=N)N)C(N)=O)NC(=O)[C@H](CC2CCCCC2)NC(=O)[C@H](CCCNC(=N)N)NC(=O)[C@H](CCCNC(=N)N)NC(=O)[C@H](CC2CCCCC2)NC(=O)[C@H](CC(C)C)NC(=O)[C@H](CCCNC(=N)N)NC(=O)[C@@H](NC(=O)[C@H](CC2CCCCC2)NC(=O)c2ccc3c(c2)C(=O)OC32c3ccc(N(C)C)cc3Oc3cc(N(C)C)ccc32)CSSC[C@@H](C(=O)N[C@@H](CCCNC(=N)N)C(N)=O)NC(=O)[C@H](CC2CCCCC2)NC(=O)[C@H](CCCNC(=N)N)NC(=O)[C@H](CCCNC(=N)N)NC(=O)[C@H](CC2CCCCC2)NC(=O)[C@H](CC(C)C)NC(=O)[C@H](CCCNC(=N)N)NC1=O (I: Ac-[Cha]CRL[Cha]RR[Cha]CR-NH2 / II: 5TAMRA-[Cha]CRL[Cha]RR[Cha]CR-NH2; disulfide I:2-II:9, I:9-II:2)
- Activity (Mus musculus [1]): Active
- Activity (Mus musculus [2]): Active
- Activity (Mus musculus [3]): Active
- Activity (Epithelial cell [4]): Active
- Activity (Mus musculus [5]): Active
- Activity (Mus musculus [6]): Active
- inhibition (Epithelial cell [7]): Active
- Drug uptake [8]: Active
- Activity (Mus musculus [9]): Active
- inhibition (Mitochondria): Dose-Dependent Effect
- Activity (Epithelial cell [10]): Dose-Dependent Effect
- Activity (Epithelial cell [11]): Active
- Activity (Mus musculus [12]): Active
- Drug uptake [13]: Active
- Drug uptake [14]: Active
- Activity (Epithelial cell [15]): Active
- Activity (Mus musculus [16]): Active
- Activity (Mus musculus [17]): Active
- Activity (Mus musculus [18]): Active
- Activity (Epithelial cell [19]): Active
- Activity (Mus musculus [20]): Active
- Activity (Mus musculus [21]): Active
